Key:
[1] = tested on: L1210; experiment: Cytotoxicity in L1210 cell lines; type: functional, cell-based; conditions: Mus musculus
In short: (§1)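 L1210 murine leukemia cells, early to mid log phase, in RPMI with 10% FCS, glutamine, antibiotics and 2 mM aminoguanidine at 37 °C, 5% CO2. Cells were seeded at 5 × 10^4 cells/mL with drug added at seeding. For line 3, DFMO at 5 mM was present in the medium from drug addition. After 48 h of exposure, growth was read as MTT formazan absorbance at 540 nm.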

[2] = tested on: L1210; experiment: Cytotoxicity in DFMO treated L1210 cell lines; type: functional, cell-based; conditions: Mus musculus; in short: as §1
[3] = Ratio of IC50 value determined in L1210 cell lines to the IC50 value determined in DFMO treated L1210 cell lines was evaluated; type: functional
[4] = Ratio of IC50 value determined in CHO-MG cell lines to the IC50 value determined in CHO cell lines was evaluated
[5] = tested on: CHO (Chinese hamster); experiment: Cytotoxicity in CHO cell lines; conditions: Cricetulus griseus
[6] = tested on: CHO-MG (Chinese hamster); experiment: Cytotoxicity in CHO-MG cell lines; conditions: Cricetulus griseus

Compound Cl.Cl.NCCOCCOCCNCc1c2ccccc2cc2ccccc12 has an IC50 [1] of 11.3 µM, an IC50 [2] of 17 µM and a Ratio [3] of 0.7. For the same compound, the Ratio [4] was 1.3, the IC50 [5] was 12.6 µM and the IC50 [6] was 15.9 µM.
Cl.Cl.NCCCCCCCCNCc1c2ccccc2cc2ccccc12 showed an IC50 [1] of 3 µM, an IC50 [2] of 4.6 µM and a Ratio [3] of 0.7. The Ratio [4] was 1, the IC50 [5] was 4.9 µM and the IC50 [6] was 4.9 µM.
Work on Cl.NCCCCNCCCCNCc1cccc2ccccc12 yielded a Ratio [3] of 1.1, an IC50 [5] of 0.6 µM and an IC50 [6] greater than 100 µM.
With Cl.NCCCCNCCCCNCc1c2ccccc2cc2ccccc12 the Ratio [3] was 2, the IC50 [5] was 0.45 µM and the IC50 [6] was 66.7 µM.
With Cl.NCCCCNCCCCNCc1ccccc1 the IC50 [2] was 421 µM and the Ratio [3] was 0.1.
Cl.NCCCCNCCCCNCc1ccc2ccc3cccc4ccc1c2c34 gave an IC50 [2] of 0.36 µM, a Ratio [3] of 1.1 and an IC50 [5] of 0.46 µM. It also gave an IC50 [6] of 15.5 µM.
Work on Cl.NCCCNCCCCNCc1c2ccccc2cc2ccccc12 yielded a Ratio [3] of 2, a Ratio [4] of 24 and an IC50 [5] of 0.4 µM. The IC50 [6] was 9.5 µM.
For Cl.NCC(O)CNCCCCNCc1c2ccccc2cc2ccccc12 (stereo unspecified), the IC50 [1] was 1.5 µM, the IC50 [2] was 2.3 µM and the Ratio [3] was 0.7. The Ratio [4] was 1, the IC50 [5] was 9.1 µM and the IC50 [6] was 9.5 µM.
CCCCNCc1c2ccccc2cc2ccccc12.Cl gave a Ratio [3] of 0.7, an IC50 [5] of 10.5 µM and an IC50 [6] of 11.2 µM.
In the case of Cl.Cl.NCCCCNCc1c2ccccc2cc2ccccc12, the Ratio [3] is reported as 0.7, the IC50 [5] is reported as 7.7 µM and the IC50 [6] is reported as 7.6 µM.
Compound Cl.NC1CCC(NCCCCNCc2c3ccccc3cc3ccccc23)CC1 (stereo unspecified) has an IC50 [1] of 1 µM, an IC50 [2] of 0.7 µM and a Ratio [3] of 1.4. It also gave a Ratio [4] of 7, an IC50 [5] of 2.5 µM and an IC50 [6] of 17.4 µM.

— ChEMBL document CHEMBL1145903, “Defining the molecular requirements for the selective delivery of polyamine conjugates into cells containing active polyamine transporters” (J Med Chem, 2003)
